The values that follow come from ChEMBL document CHEMBL1148030, “Substituted 6-amino-4H-[1,2]dithiolo[4,3-b]pyrrol-5-ones: synthesis, structure-activity relationships, and cytotoxic activity on selected human cancer cell lines” (Bioorg Med Chem, 2007).

Calls of active or inactive are those of the source. The calls are words filed in the database; no cut-off is given here.

As a reminder, the IC50 is the concentration at which inhibition is half-maximal. Lower therefore signals greater potency in that assay. For orientation: half-life means the time in which the quantity being followed falls by half. The term Tmax denotes the time at which the peak concentration occurs. As a reminder, the Cmax is the peak of the concentration-time curve. As usually defined, the AUC(0-t) is the area under the concentration-time curve up to a stated or last time point. As usually defined, the inhibition in vivo is the relative decrease from the control value, in per cent. Lower therefore signals a response near the control.

The nature of series [1]: Cytotoxicity against human LCC6 cells after 48 hrs by MTT assay. The format is functional, cell-based. The settings on record: LCC-6, 48 h. In general terms: Tetrazolium assays rely on reduction of a dye to a coloured formazan, in cell work by metabolically active cells.
The next series deals with Endothelial cell. The series is described as follows: Induction of apoptosis in human endothelial cells by annexin V apoptosis assay. The format is functional, cell-based.
Series [2] deals with NCI-H460. The series is described as follows: Cytotoxicity against human H460 cells after 48 hrs by MTT assay. The settings on record: NCI-H460, 48 h. Format: functional, cell-based.
The subject of series [3] is NCI-H460. The series is described as follows: Induction of apoptosis in human H460 cells by annexin V apoptosis assay. The format is functional, cell-based.
A further series concerns LCC6. The series is described as follows: Induction of apoptosis in human LCC6 cells by annexin V apoptosis assay. Format: functional, cell-based.
Series [4] in a line: Half life in mouse at 38.2 umol/kg, ip. The settings on record: in vivo.
Series [5] is described as follows: Plasma clearance in mouse at 38.2 umol/kg, ip.
Series [6] in a line: Tmax in mouse at 38.2 umol/kg, ip. The settings on record: in vivo.
A short description of series [7]: Cmax in mouse at 38.2 umol/kg, ip within 30 mins. The settings on record: in vivo.
Series [8] in a line: AUC (0 to 480 mins) in mouse at 38.2 umol/kg, ip. To be noted: plasma.
Series [9] relates to SK-MEL-28. The experiment in a line: Antitumor activity against VEGF expressing human SK-MEL-28 cells xenografted in mouse assessed as loss of body weight at 5 to 10 mg/kg, ip after 24 days. The format is functional, organism-based. The method, boiled down:
(§1)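 SK-MEL-28 V+ cells (engineered to overexpress VEGF) of over 95% viability were used to grow primary tumours in mice. These tumours were cut into 1 mm³ explants and implanted subcutaneously. Once tumours were palpable, mice were randomized and dosed intraperitoneally for 24 days: daily at 5 or 10 mg/kg, or every second day at 20 mg/kg. Tumours were measured by caliper every 2–5 days. Body weight and histology were assessed for toxicity.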
In general terms: In xenograft studies the graft and the host belong to different species.

Another series has as its system Mus musculus. The experiment in a line: Toxicity in VEGF expressing human SK-MEL-28 cells xenografted in mouse assessed as effect on histological indications at 5 to 10 mg/kg, ip daily for 24 days. To be noted: in vivo.
Series [10] in a line: AUC (0 to 480 mins) in mouse at 36.8 umol/kg, ip. The settings on record: plasma.
Series [11] can be described thus: Plasma clearance in mouse at 36.8 umol/kg, ip.
A short description of series [12]: Half life in mouse at 36.8 umol/kg, ip. The settings on record: in vivo.
Series [13] is described as follows: Inhibition of tumor growth in human SK-MEL-28V+ cells xenografted in mouse at 20 mg/kg, ip administered every altenative day for 24 days. Format: functional. To be noted: 576 h, route intraperitoneal. The method, boiled down: as §1
Series [14] can be described thus: Tmax in mouse at 36.8 umol/kg, ip. To be noted: in vivo.
Series [15] can be described thus: Cmax in mouse at 36.8 umol/kg, ip within 30 mins. To be noted: in vivo.
For series [16], the system named is SK-MEL-28. The experiment in a line: Inhibition of tumor growth in VEGF expressing human SK-MEL-28 cells xenografted in mouse at 10 mg/kg, ip administered every altenative day for 24 days. The format is functional. To be noted: SK-MEL-28, ip, 576 h, route intraperitoneal.

In the case of `COc1ccc(-n2c3cssc-3c(NC(=O)C(F)(F)F)c2=O)c(OC)c1`, the IC50 was 60 nM in series [1] and 170 nM in the series on NCI-H460 [2]. In addition, the outcome with Endothelial cell, with NCI-H460 [3] and with LCC6 was Active.
With `CC(=O)Nc1c2sscc-2n(-c2ccc(C)cc2)c1=O`, the concentration for half-maximal inhibition (IC50) in series [1] is 220 nM; in the series on NCI-H460 [2], 44 nM. The outcome in the series on Endothelial cell, in the series with NCI-H460 [3] and in the series on LCC6 was Active.
Take `CCCCC(C)C(=O)Nc1c2sscc-2[nH]c1=O` (stereo not drawn): the IC50 (in series [1]; in the series with NCI-H460 [2]) was 200 nM throughout. Moreover, the result in the series on Endothelial cell, in the series with NCI-H460 [3] and in the series on LCC6 was Active.
As to `COc1ccc(-n2c3cssc-3c(NC(=O)c3cc(F)cc(F)c3)c2=O)c(OC)c1`, the results for the IC50 (in series [1]; in the series on NCI-H460 [2]) were 349 nM and 11 nM, respectively. Besides, the outcome in the series with Endothelial cell, in the series with NCI-H460 [3] and with LCC6 was Active.
For `COc1ccc(C(=O)Nc2c3sscc-3n(-c3ccc(OC)cc3OC)c2=O)c(OC)c1`, the 50% inhibitory concentration (IC50) in [1] was 251 nM; with NCI-H460 [2], 11 nM. For the same compound, the result in the series with Endothelial cell, in the series with NCI-H460 [3] and with LCC6 was Active.
With `COc1ccc(-n2c3cssc-3c(NC(=O)c3ccc(C(F)(F)F)cc3)c2=O)c(OC)c1`, the IC50 came out at 85 nM in series [1] and 7 nM in the series with NCI-H460 [2]. The outcome in the series with Endothelial cell, with NCI-H460 [3] and with LCC6 was Active.
Regarding `COc1ccc(-n2c3cssc-3c(NC(=O)c3ccco3)c2=O)c(OC)c1`, the IC50 in series [1] stood at 28 nM; in the series on NCI-H460 [2] it was 50 nM. The result in the series on Endothelial cell, in the series with NCI-H460 [3] and in the series with LCC6 was Active.
As for `COc1ccc(-n2c3cssc-3c(NC(=O)c3cc(O)c(C(C)C)c(O)c3)c2=O)c(OC)c1`, the half-life in [4] came out at 1.57 h. Besides, the IC50 in [1] is 70 nM; in the series on NCI-H460 [2] it was 72 nM. Further, in series [5], the clearance worked out at 6.3 mL/min/kg. Moreover, the result with Endothelial cell, in the series with NCI-H460 [3] and with LCC6 was Active. Besides, the time to peak (Tmax) in series [6] is 3 min. This compound also came in with a Cmax in series [7] of 106 µM. For the same compound, the exposure AUC(0-t) at 8 h in series [8] was 102 µM·h.
Consider `COc1ccc(-n2c3cssc-3c(NC(=O)C(F)(F)F)c2=O)cc1`, for which the IC50 came out at 220 nM in [1] and 190 nM with NCI-H460 [2]. Also, the result with Endothelial cell, in the series with NCI-H460 [3] and with LCC6 was Active.
Take `COc1ccc(-n2c3cssc-3c(NC(=O)c3cc(C(F)(F)F)cc(C(F)(F)F)c3)c2=O)c(OC)c1`: the outcome with SK-MEL-28 [9], in the series with Endothelial cell, in the series on NCI-H460 [3] and in the series with LCC6 was Active. Also, in the series on Mus musculus, the result was Active. This compound also showed an AUC(0-t) at 8 h in [10] of 210 µM·h. Also, the clearance in series [11] was 2.9 mL/min/kg. Moreover, the IC50 in [1] was determined as 160 nM; with NCI-H460 [2] it was 130 nM. In series [12], this compound displayed a half-life of 2.67 h. In addition, 20 mg/kg produced 58% inhibition in vivo in [13]. Moreover, the Tmax in series [14] was 0.5 h. The same compound returned a Cmax in series [15] of 57 µM.
As to `COc1ccc(-n2c3cssc-3c(NC(=O)c3cccs3)c2=O)c(OC)c1`, the values for the IC50 (in [1]; in the series with NCI-H460 [2]) were 210 nM and 8 nM, respectively. Also, the outcome in the series with Endothelial cell, with NCI-H460 [3] and in the series with LCC6 was Active.
For `COc1ccc(-n2c3cssc-3c(NC(C)=O)c2=O)cc1`, the IC50 was 220 nM in [1] and 53 nM in the series with NCI-H460 [2]. Besides, the outcome in the series with Endothelial cell, in the series with NCI-H460 [3] and with LCC6 was Active.
`CC(=O)Nc1c2sscc-2n(Cc2ccccc2)c1=O`: the outcome with Endothelial cell, in the series with NCI-H460 [3] and with LCC6 was Active. For the same compound, in the series with NCI-H460 [2], the IC50 was found to be 900 nM.
Regarding `CC(C)c1ccc(-n2c3cssc-3c(NC(=O)c3cc(O)c(C(C)C)c(O)c3)c2=O)cc1`, the IC50 in [1] worked out at 40 nM; in the series on NCI-H460 [2], 150 nM. Also, the result with Endothelial cell, in the series on NCI-H460 [3] and with LCC6 was Active.
As for `O=C(Nc1c2sscc-2n(Cc2ccccc2)c1=O)c1cc(C(F)(F)F)cc(C(F)(F)F)c1`, the IC50 in series [1] was found to be 1180 nM; in the series with NCI-H460 [2] it was 706 nM. Also, the result in the series on Endothelial cell, in the series with NCI-H460 [3] and in the series with LCC6 was Active.
`CC(=O)O[C@H]1C(=O)[C@@]2(C)[C@H]([C@H](OC(=O)c3ccccc3)[C@]3(O)C[C@H](OC(=O)[C@H](O)[C@@H](NC(=O)c4ccccc4)c4ccccc4)C(C)=C1C3(C)C)[C@]1(OC(C)=O)CO[C@@H]1C[C@@H]2O` [PACLITAXEL] showed an inhibition in vivo at 10 mg/kg in the series on SK-MEL-28 [16] of 37%.
Take `CC(C)c1c(O)cc(C(=O)Nc2c3sscc-3n(Cc3ccccc3)c2=O)cc1O`: the IC50 in series [1] came to 250 nM; in the series with NCI-H460 [2] it was 170 nM. For the same compound, the outcome with Endothelial cell, in the series with NCI-H460 [3] and with LCC6 was Active.
For `COc1ccc(-n2c3cssc-3c(NC(C)=O)c2=O)c(OC)c1`, the IC50 in series [1] amounted to 190 nM; in the series with NCI-H460 [2], 30 nM. The result with Endothelial cell, in the series with NCI-H460 [3] and in the series with LCC6 was Active.
